# Experimental data collected from several papers.
# Each line is one published result; the experiments were not run side by side.
# LRRK2: Leucine-rich repeat serine/threonine-protein kinase 2 (LRRK2, Homo sapiens, UniProt Q5S007)
# LRRK2 G2019S: Leucine-rich repeat serine/threonine-protein kinase 2 (LRRK2, Homo sapiens, UniProt Q5S007, G2019S)
Compound,target,observed,mode,technique,measurement,result
O=c1ccc2cc(O)c(O)cc2o1,LRRK2,enzyme activity,inhibitor,radiometric,IC50,1730 nM
Cc1cnc(-c2ccc(-c3ccc(NC(=O)Nc4c(F)cc(F)cc4F)cc3F)c3c2C(=O)NC3)[nH]1,LRRK2,binding,,competition with immobilised ligand,Kd,260 nM
CC(Cc1ccc(O)c(O)c1)C(C)Cc1ccc(O)c(O)c1 (stereo not drawn),LRRK2 G2019S,enzyme activity,inhibitor,radiometric,IC50,210 nM
COc1cc(N2CCN(C)CC2)ccc1Nc1ncc2c(n1)N(C)c1ccccc1C(=O)N2C,LRRK2,enzyme activity,inhibitor,,IC50,29 nM
C[C@@H]1CN(c2cc(-c3nn(C)c4ccc(OC5(C)CC5)cc34)ncn2)C[C@H](C)O1,LRRK2,target engagement in cells,,BRET,EC50,> 50000 nM
CC(=O)NC1CCN(c2ncnc3[nH]cc(-c4cccc(Cl)c4)c23)CC1,LRRK2,enzyme activity in cells,inhibitor,,IC50,1100 nM
COc1cc(N2CCN(C)CC2)ccc1Nc1ncc2c(n1)N(C)c1ccccc1C(=O)N2,LRRK2,enzyme activity,inhibitor,,IC50,70 nM
O=C(/C=C/c1ccc(O)c(O)c1)O[C@H](Cc1ccc(O)c(O)c1)C(=O)O,LRRK2 G2019S,enzyme activity,inhibitor,radiometric,IC50,496 nM
CN(C(=O)c1cnn2cccnc12)c1cc2c(cc1N1CCOCC1)C(=O)N(C[C@@H](F)C(C)(C)O)C2,LRRK2,target engagement in cells,,BRET,EC50,> 50000 nM
